Active and inactive are the calls of the source. The rule behind the calls is not given here.
Columns and labels:
[1] = Inhibition of histidine-tagged HDAC4 wild type catalytic domain purified from Escherichia coli after 10 mins
Summary of the method: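 His-tagged HDAC4 catalytic domain (653-1084) expressed in E. coli. Trifluoroacetamide substrate then added for 1 h at 37 °C. Stopped with developer/TSA; fluorescence read at ex 360/em 460. IC50 values are means of >2 experiments.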

Hepatocyte = assay: Toxicity in human hepatocytes by MTS assay; assay type: cell-based
Cytochrome P450 2C9 [2] = molecular target: T1, Cytochrome P450 2C9 (Homo sapiens, UniProt P11712); assay: Inhibition of CYP2C9 in human liver microsomes; assay type: ADME, Microsome
T1 sequence (P11712 whole entry): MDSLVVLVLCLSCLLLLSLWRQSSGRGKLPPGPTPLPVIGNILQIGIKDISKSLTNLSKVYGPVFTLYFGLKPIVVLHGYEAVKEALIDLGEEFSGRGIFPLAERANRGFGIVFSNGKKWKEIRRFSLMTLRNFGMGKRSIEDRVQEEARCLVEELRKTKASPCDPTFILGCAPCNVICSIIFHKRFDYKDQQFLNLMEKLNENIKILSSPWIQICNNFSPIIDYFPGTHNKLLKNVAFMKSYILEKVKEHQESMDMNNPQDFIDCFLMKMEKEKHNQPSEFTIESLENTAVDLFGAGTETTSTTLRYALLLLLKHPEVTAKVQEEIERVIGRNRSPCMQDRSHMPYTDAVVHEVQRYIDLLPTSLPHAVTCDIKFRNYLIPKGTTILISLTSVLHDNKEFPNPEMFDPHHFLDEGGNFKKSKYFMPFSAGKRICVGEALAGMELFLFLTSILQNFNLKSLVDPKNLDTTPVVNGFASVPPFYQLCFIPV
Summary of the method: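 Human liver microsomes. Read-out is tritium released as tritiated water on CYP2C9-mediated 4'-hydroxylation of diclofenac tritiated at the 4' position. IC50 values are means of >2 experiments.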

[3] = molecular target: T2, Histone deacetylase (Homo sapiens) (UniProt Q13547+O15379+Q9UBN7+Q92769+Q9UQL6+Q8WUI4+Q9BY41+Q96DB2+P56524+Q9UKV0+Q969S8); assay: Inhibition of HDAC in human HCT116 cells assessed as alpha-tubulin deacetylation at 50 uM after 24 hrs relative to 10 uM SAHA; assay type: cell-based; details: HCT-116
Summary of the method: (§1)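 HCT116 cells treated 24 h. Alpha-tubulin acetylation measured, with the signal from 10 µM SAHA taken as 100% activation. Values are means of >2 experiments.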

[4] = molecular target: T3, Protein deacetylase HDAC6 (Homo sapiens, UniProt Q9UBN7); assay: Inhibition of HDAC6 purified from HEK293 cells by Western blot; assay type: cell-free
T3 sequence (Q9UBN7 whole entry): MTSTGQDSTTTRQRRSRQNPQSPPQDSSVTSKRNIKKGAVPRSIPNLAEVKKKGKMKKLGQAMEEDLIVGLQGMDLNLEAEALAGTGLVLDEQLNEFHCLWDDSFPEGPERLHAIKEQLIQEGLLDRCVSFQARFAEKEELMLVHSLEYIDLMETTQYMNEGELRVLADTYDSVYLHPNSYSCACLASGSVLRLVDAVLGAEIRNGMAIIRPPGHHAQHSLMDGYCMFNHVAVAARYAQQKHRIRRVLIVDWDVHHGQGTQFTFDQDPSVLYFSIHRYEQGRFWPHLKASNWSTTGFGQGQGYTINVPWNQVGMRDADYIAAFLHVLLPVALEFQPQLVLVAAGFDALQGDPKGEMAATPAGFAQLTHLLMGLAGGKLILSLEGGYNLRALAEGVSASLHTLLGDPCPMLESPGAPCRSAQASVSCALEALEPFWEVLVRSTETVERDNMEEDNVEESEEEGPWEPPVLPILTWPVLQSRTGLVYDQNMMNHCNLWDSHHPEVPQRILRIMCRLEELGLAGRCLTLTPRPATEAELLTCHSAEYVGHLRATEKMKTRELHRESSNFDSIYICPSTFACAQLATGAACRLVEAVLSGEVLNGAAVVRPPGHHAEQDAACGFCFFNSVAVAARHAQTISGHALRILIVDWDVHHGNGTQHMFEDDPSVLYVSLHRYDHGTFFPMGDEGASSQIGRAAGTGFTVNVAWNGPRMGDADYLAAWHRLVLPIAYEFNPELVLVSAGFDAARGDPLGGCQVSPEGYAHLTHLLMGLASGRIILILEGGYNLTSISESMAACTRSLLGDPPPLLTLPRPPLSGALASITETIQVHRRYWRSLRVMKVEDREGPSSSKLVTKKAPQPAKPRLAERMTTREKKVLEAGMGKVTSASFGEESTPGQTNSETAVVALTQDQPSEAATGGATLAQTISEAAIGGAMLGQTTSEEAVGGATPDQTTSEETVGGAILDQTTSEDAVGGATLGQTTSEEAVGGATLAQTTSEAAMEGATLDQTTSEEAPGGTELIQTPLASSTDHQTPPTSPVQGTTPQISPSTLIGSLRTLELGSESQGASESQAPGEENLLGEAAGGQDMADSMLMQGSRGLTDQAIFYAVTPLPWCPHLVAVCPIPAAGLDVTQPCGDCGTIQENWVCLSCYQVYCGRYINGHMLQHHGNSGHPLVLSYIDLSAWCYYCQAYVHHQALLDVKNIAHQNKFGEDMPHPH

Cytochrome P450 2C9 [5] = molecular target: T1, Cytochrome P450 2C9; assay: Inhibition of CYP2C9 in human hepatocytes; assay type: ADME, cell-based, Hepatocyte
Summary of the method: (§2)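 Human hepatocytes. Read-out is CYP2C9-mediated 4'-hydroxylation of 4'-tritiated diclofenac, measured as tritiated water. Run without serum and with 10% FBS added. IC50 values are means of >2 experiments.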

Cytochrome P450 2C9 [6] = molecular target: T1, Cytochrome P450 2C9; assay: Inhibition of CYP2C9 in human hepatocytes in presence of 10% fetal bovine serum; assay type: ADME, cell-based, Hepatocyte; summary of the method: as §2
Histone deacetylase 3 = Histone deacetylase 3 (Homo sapiens, UniProt O15379); assay: Inhibition of HDAC3 purified from HEK293 cells by Western blot; assay type: cell-free
Histone deacetylase 3, sequence (O15379 whole entry): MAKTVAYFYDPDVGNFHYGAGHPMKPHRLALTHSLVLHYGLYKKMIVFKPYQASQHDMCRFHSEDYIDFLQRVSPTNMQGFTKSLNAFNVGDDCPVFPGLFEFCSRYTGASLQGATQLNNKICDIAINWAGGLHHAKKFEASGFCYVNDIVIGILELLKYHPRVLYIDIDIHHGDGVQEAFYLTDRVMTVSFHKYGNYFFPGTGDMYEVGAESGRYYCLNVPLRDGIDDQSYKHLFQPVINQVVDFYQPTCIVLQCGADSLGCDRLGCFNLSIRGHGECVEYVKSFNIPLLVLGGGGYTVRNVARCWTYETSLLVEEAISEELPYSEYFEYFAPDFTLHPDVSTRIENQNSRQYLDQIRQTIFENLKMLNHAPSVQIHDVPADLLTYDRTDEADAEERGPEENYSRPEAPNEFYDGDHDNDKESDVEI

Histone deacetylase 1 = Histone deacetylase 1 (Homo sapiens, UniProt Q13547); assay: Inhibition of HDAC1 purified from HEK293 cells by Western blot; assay type: cell-free
Histone deacetylase 1, sequence (Q13547 whole entry): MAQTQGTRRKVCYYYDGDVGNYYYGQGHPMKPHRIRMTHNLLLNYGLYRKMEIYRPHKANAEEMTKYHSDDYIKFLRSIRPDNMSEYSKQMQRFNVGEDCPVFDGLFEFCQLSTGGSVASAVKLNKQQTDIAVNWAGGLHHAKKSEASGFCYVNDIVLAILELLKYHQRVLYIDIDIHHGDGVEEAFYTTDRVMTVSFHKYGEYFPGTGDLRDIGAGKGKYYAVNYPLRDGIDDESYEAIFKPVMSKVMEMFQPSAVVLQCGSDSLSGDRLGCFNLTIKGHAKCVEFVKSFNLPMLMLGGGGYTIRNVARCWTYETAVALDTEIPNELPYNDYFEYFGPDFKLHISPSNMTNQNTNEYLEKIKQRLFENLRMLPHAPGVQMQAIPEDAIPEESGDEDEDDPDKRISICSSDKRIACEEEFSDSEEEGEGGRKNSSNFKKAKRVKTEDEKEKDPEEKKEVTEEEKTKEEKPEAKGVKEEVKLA

[7] = molecular target: T2, Histone deacetylase (Homo sapiens); assay: Inhibition of HDAC in human HCT116 cells assessed as alpha-tubulin deacetylation up to 10 uM after 24 hrs; assay type: cell-based; details: HCT-116; summary of the method: as §1
[8] = Stability in human HCT116 cells S9 fraction by LCMS/MS in presence of NADPH; assay type: ADME, subcellular
Summary of the method: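 S9 at 1 mg/ml with 1 mM NADPH plus a regenerating system, 37 °C with low shaking. Stopped with 1N HCl, centrifuged, supernatant diluted with acetonitrile containing internal standard, analysed by LCMS/MS.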

Histone deacetylase [9] = assay: Inhibition of HDAC in human HCT116 cells assessed as alpha-tubulin deacetylation; assay type: cell-based; details: hct-116; summary of the method: as §1
[10] = molecular target: T2, Histone deacetylase (Homo sapiens); details: HCT-116, 50 uM
[11] = Stability in human HCT116 cells by LCMS/MS in presence of 10% fetal bovine serum; assay type: ADME, cell-based, HCT-116
Summary of the method: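 Compounds at 1 and 5 µM incubated with HCT116 cells in medium with 10% FBS for up to 24 h. Aliquots taken over time and analysed by LCMS/MS. A cell-free medium control was run. Half-life was derived.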

Histone deacetylase [12] = assay: Inhibition of HDAC in human HCT116 cells assessed as histone H3 deacetylation; assay type: cell-based; details: hct-116
[13] = molecular target: T2, Histone deacetylase (Homo sapiens); assay: Inhibition of HDAC in human HCT116 cells assessed as histone H3 deacetylation up to 10 uM; assay type: cell-based; details: HCT-116
[14] = Toxicity in human […] by MTS assay
[15] = molecular target: T2, Histone deacetylase (Homo sapiens); details: HCT-116, 25 uM

Row | Compound | IC50 [1] [nM] | IC50 (Cytochrome P450 2C9 [2]) [nM] | IC50 [4] [nM] | IC50 (Cytochrome P450 2C9 [5]) [nM] | IC50 (Histone deacetylase 3) [nM] | IC50 (Histone deacetylase 1) [nM] | half-life [8] [h] | half-life [11] [h] | Activity (Hepatocyte) | further results
1 | O=C(c1ccc(C(=O)C(F)(F)F)s1)N1CCc2ccccc21 | 150 | – | 130 | – | 1400 | 1300 | – | – | – | –
2 | O=C(c1ccc(C(=O)C(F)(F)F)s1)N1CCn2c(-c3ccccc3)cnc2C1 | 300 | – | – | – | > 5000 | 4700 | – | – | – | –
3 | O=C(NCc1ccccc1Cl)c1ccc(C(=O)C(F)(F)F)s1 | 100 | – | 190 | – | – | 550 | 0.25 | – | – | Activity [7]: inactive
4 | O=C(c1ccc(C(=O)C(F)(F)F)[nH]1)N1CCc2ccccc21 | – | – | 580 | – | – | – | 0.25 | – | – | –
5 | CN(Cc1ccccc1)C(=O)c1ccc(C(=O)C(F)(F)F)s1 | 510 | – | – | – | 560 | 890 | – | – | – | –
6 | O=C(c1ncc(C(=O)C(F)(F)F)s1)N1CCc2ccccc21 | 13 | – | 410 | – | – | 1600 | 0.333 | – | – | Activity [7]: inactive
7 | O=C(c1ccc(C(=O)C(F)(F)F)s1)N1CCC(c2nnc(-c3ccccc3)o2)CC1 | 70 | 8000 | 160 | 8000 | 2800 | 1300 | – | 2 | Non-toxic | IC50 (Cytochrome P450 2C9 [6]): 5000 nM
8 | CC(NC(=O)c1ccc(C(=O)C(F)(F)F)s1)c1ccncc1 (stereo not drawn) | 90 | 13000 | 260 | 10000 | 1500 | 1600 | – | 5 | Non-toxic | EC50 (Histone deacetylase [9]): 10000 nM; IC50 (Cytochrome P450 2C9 [6]): 3000 nM; EC50 (Histone deacetylase [12]): > 35000 nM
9 | CC(NC(=O)c1ccc(C(=O)C(F)(F)F)s1)c1cccc2ccccc12 (stereo not drawn) | 170 | 1400 | 360 | 11000 | 840 | 830 | – | 3 | Non-toxic | inhibition [15]: 50%; IC50 (Cytochrome P450 2C9 [6]): 17000 nM

Now from value to molecule, other results behind:

Row | IC50 [1] [nM] | IC50 (Cytochrome P450 2C9 [2]) [nM] | IC50 [4] [nM] | IC50 (Cytochrome P450 2C9 [5]) [nM] | IC50 (Histone deacetylase 3) [nM] | IC50 (Histone deacetylase 1) [nM] | half-life [8] [h] | half-life [11] [h] | Compound | Activity (Hepatocyte) | further results
10 | 480 | 5000 | 170 | 8000 | – | – | – | – | COc1cccc(N2CCN(C(=O)c3ccc(C(=O)C(F)(F)F)s3)CC2)c1 | Non-toxic | inhibition [3]: 50%; IC50 (Cytochrome P450 2C9 [6]): 8000 nM
11 | 170 | – | 150 | – | – | 5000 | – | – | C[C@H](NC(=O)c1ccc(C(=O)C(F)(F)F)s1)c1ccccc1 | – | –
12 | 75 | – | – | – | – | – | > 2 | – | Cc1noc(-c2ccc(C(=O)C(F)(F)F)s2)n1 | – | EC50 (Histone deacetylase [9]): 6500 nM
13 | 100 | – | – | – | – | – | 0.333 | 3.5 | CN(Cc1ccc2nccnc2c1)C(=O)c1ccc(C(=O)C(F)(F)F)s1 | – | inhibition [10]: 40%; EC50 (Histone deacetylase [9]): 12000 nM
14 | – | – | 3320 | – | – | – | > 2 | – | O=C(NCC1CCCCC1)c1ccc(C(=O)C(F)(F)F)cn1 | – | –
15 | 530 | 1800 | 175 | 1800 | > 10000 | 4400 | – | 2 | COc1ccc(Cl)cc1N1CCN(C(=O)c2ccc(C(=O)C(F)(F)F)s2)CC1 | Non-toxic | Activity [7]: inactive; Activity [13]: inactive; Activity [14]: Non-toxic

Reference: ChEMBL document CHEMBL1152285 (Bioorg Med Chem Lett, 2008)
